This is an account of results in article PMC6699892 (Inorganic chemistry, 2019).

Each structure is given as a SMILES string.

This data set is described as follows: Lipophilicity, modified shake flask octanol-water partition. The format is physicochemical. To be noted: chloride salts, 50 µM, 1-octanol/water, room temperature. The essentials: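 1-Octanol and water were mutually pre-saturated by shaking for 24 h at room temperature. Test compound at 50 µM in water-saturated octanol was mixed with an equal volume of octanol-saturated water, hand-shaken 200 times and centrifuged (11,000 rpm, 2 min). Each layer was quantified by absorbance against standard curves.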

Consider `[Cl][Ru][Cl].c1ccc(-c2ccccn2)nc1.c1ccc(-c2ccccn2)nc1.c1ccc(-c2ccccn2)nc1` [[Ru(bpy)3]Cl2, reference compound], for which the “Octanol-water partition coefficient (log Po/w)” value was less than −3.
